Most compounds without a hit are left out; they make up all but 9.6% or so of the library.
Lmaj promast: Leishmania major promastigote growth inhibition, primary screen | Leishmania major promastigotes, resazurin fluorescence viability | inhibition, % at 10 µM | hit rate 9% among 200,000; in the data active = inhibition above about 50%;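 note: promastigotes grown with compound for 44 hours at 28 °C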
TNAP inh hi DEA: human TNAP enzyme inhibitors, primary screen, biochemical, luminescent, high phosphate acceptor level, uHTS; purified TNAP, CDP-star luminescence, 1 M DEA; hit rate 0.03% among 200,000; inhibition, % at 20 µM; AID 1135, 2008; Alkaline phosphatase, tissue-nonspecific isozyme (Homo sapiens), P05186;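 active = over 50% inhibition of tissue-nonspecific alkaline phosphatase at 20 µM in the single-dose screen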;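 note: plate controls were DMSO wells for no effect and EDTA-quenched wells as full inhibition for full effect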
Target sequence (P05186 whole entry, looked up): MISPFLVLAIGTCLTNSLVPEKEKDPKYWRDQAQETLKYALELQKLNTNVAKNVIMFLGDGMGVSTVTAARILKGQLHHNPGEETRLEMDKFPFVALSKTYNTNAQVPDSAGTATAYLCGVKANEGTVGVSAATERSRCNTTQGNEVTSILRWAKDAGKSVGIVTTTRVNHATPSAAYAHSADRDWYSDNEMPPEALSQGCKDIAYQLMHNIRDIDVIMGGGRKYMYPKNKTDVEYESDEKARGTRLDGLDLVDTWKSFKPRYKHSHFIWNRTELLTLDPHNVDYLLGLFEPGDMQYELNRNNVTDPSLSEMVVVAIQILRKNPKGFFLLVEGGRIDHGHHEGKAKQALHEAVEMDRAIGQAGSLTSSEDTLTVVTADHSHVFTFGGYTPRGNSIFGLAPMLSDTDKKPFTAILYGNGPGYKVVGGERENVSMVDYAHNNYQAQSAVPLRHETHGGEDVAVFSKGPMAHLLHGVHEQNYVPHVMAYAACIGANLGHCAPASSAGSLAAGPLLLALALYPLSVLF
TNAP act hiacc: TNAP activators at high phosphate acceptor level, primary screen, biochemical, luminescence, uHTS; purified TNAP, CDP-star luminescence, 1 M DEA, 30 min; hits give high values; 0 = EDTA background, 1 = DMSO-only activity; activation factor at 20 µM; 200,000 tested, under 10 active; AID 1136, 2008;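 active = activation factor at least 2 at 20 µM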
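Assay system: human TNAP; Input: enzyme diluted 1/800 final; Reagent: CDP-star luminogenic substrate at 100 µM final; Timing: 30 min, room temperature; Signal: luminescence; Evaluation: TNAP activation factor scaled between EDTA and DMSO control wells.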
PTEN del growth: growth suppression of PTEN-null HCT116, primary screen, cell-based, CellTiter-Glo | viability, % at 10 µM | hit rate 1.2% among 140,000 | HCT116 PTEN-null viability, 60 h; hits give low values;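 active = viability at or below a set limit, 4 SD under the median of all tested compounds, cut at about 3.7% in these data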;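 note: PTEN knockout HCT116 line with beta catenin targeted HCT116 as companion control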
bCat KO growth: primary screen for growth suppressors in beta-catenin knockout HCT116 cells (colon tumor, human); HCT116 beta-catenin knockout viability, CellTiter-Glo, 60 h; hits give low values; viability, % at 10 µM; hit rate 1.5% among 140,000;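 active = viability at or under a set limit, the compound median less 4 SD, cut at about 6% in these data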;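 note: 0% = Hyamine 1622 control at 20 µM and 100% = untreated cell control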
TNAP inh no acc: human TNAP enzyme inhibitors, primary screen, biochemical, luminescent, no phosphate acceptor, uHTS; Alkaline phosphatase, tissue-nonspecific isozyme (Homo sapiens), P05186; purified TNAP, CDP-star luminescence, 30 min; inhibition, % at 20 µM; hit rate 0.26% among 200,000;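 active = tissue-nonspecific alkaline phosphatase inhibition above about 50% at 20 µM in the single-dose screen, limit read from the data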;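 note: 0% = DMSO negative control and 100% = EDTA positive control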
* marks the source's active call; other numbers are inactive results; / = no result given.

SMILES | Lmaj promast | TNAP inh hi DEA | TNAP act hiacc | PTEN del growth | bCat KO growth | TNAP inh no acc
c1ccc2c3c(ccc2c1)OCC1CONC31 (stereo not drawn) | -4 | -1 | 1 | / | / | -8
COc1ccc(C(=O)C2CCCN(Cc3cnc(C)s3)C2)cc1OC (stereo not drawn) | 81* | -6 | 1.1 | / | / | -10
CN1CCN(c2ccc([N+](=O)[O-])c(NCc3ccco3)c2)CC1 | 100* | 12 | 0.9 | 98 | 84 | 13
CC(NCc1ccc(Cl)c(Cl)c1)C(O)c1ccccc1 (stereo not drawn) | 91* | -5 | 1 | 89 | 86 | -11
Nc1cc(Cl)c2nonc2c1[N+](=O)[O-] | 98* | 4 | 1 | 2.2* | 4.9* | 2
O=C(c1ccccc1F)c1cn(CC(=O)N2CCCCC2)c2ccccc12 | 4 | -1 | 1 | 81 | 82 | -8
Cc1cccn2c(=O)c3c(nc12)N1CCC(Cc2ccccc2)CC1C1(C3)C(=O)N(C)C(=O)N(C)C1=O (stereo not drawn) | 59* | -2 | 1 | 70 | 68 | -4
COc1cc(OC)cc(C(=O)Nc2ccc(Br)cc2C(=O)c2ccccc2)c1 | 3 | 1 | 1 | 88 | 78 | -4
Cc1ccc(C(=O)O)cc1N=Nc1c(O)[nH]c(=O)[nH]c1=O | -5 | 9 | 0.9 | / | / | -2
CN(C(=O)Oc1ccc(C(C)(C)C)cc1)c1ccccc1 | -3 | -4 | 1 | / | / | -18
COc1cccc(CNC2CN3CCC2CC3)c1OC (stereo not drawn) | -2 | -8 | 1.1 | 89 | 95 | -8
COC(=O)C1=Nc2ccccc2/C1=C\c1c(O)n(-c2ccc(OC)cc2)c(=O)[nH]c1=O | -3 | 0 | 1 | 100 | 95 | 12
Cc1ccc(/C=C2\C(=O)NC(=S)N(c3ccc(F)cc3)C2=O)s1 | 100* | -1 | 1 | / | / | 2
CN1CCN(c2ncc(C=O)s2)CC1 | -5 | -4 | 1 | / | / | -14
O=c1[nH]c(=O)n(-c2ccccc2)c(O)c1/C=C1/C(c2ccccc2)=Nc2ccccc21 | 79* | 15 | 0.8 | 10 | 12 | 19
COc1ccc(C2SCC(=O)Nc3c2c(C)nn3-c2ccccc2)cc1 (stereo not drawn) | 100* | -5 | 1.1 | 94 | 103 | -15
O=C(NCCCN1CCOCC1)C(Cl)(Cl)Cl | 53* | -7 | 1.1 | 92 | 91 | -10
CCN(CC)CCNC(=O)c1c(O)c2ccccc2n(Cc2ccccc2)c1=O | 89* | -1 | 1 | 64 | 49 | -3
OC12ONC(c3ccccn3)C1N1CCC2CC1 (stereo not drawn) | 2 | -4 | 1 | 56 | 55 | -5
O=C(CNC(=O)OCc1ccccc1)NCC(=O)Nc1ccc(Br)cc1C(=O)c1ccccc1 | 70* | -6 | 1.1 | 75 | 75 | 17
CC(=O)NC(Cc1ccc(N(CCCl)CCCl)cc1)C(=O)NC(CC(C)C)C(=O)O (stereo not drawn) | -6 | -6 | 1.1 | / | / | -8
c1ccc(-c2ccc(-c3n(-c4ccccn4)c4ccccc4[n+]3-c3ccccn3)cc2)cc1 | 88* | -1 | 1 | / | / | -11
COc1cccc(CCNCc2c(F)cccc2F)c1 | 16 | -4 | 1 | / | / | -9
Cc1cccc(-n2c(O)c(C)c(=O)[nH]c2=S)c1 | -8 | -8 | 1.1 | / | / | -19
COP(=O)(OC)C(NC(=O)/C=C/c1ccccc1)C(Cl)(Cl)Cl (stereo not drawn) | -7 | -2 | 1 | / | / | -6
SMILES | Lmaj promast | TNAP inh hi DEA | TNAP act hiacc | PTEN del growth | bCat KO growth | TNAP inh no acc
CN1CCN(c2ccc([N+](=O)[O-])c(NCC3CCCO3)c2)CC1 (stereo not drawn) | -1 | 17 | 0.8 | 95 | 92 | 9
Cc1cccc(C)c1NC(=O)CN(C)CC(=O)Nc1ccc(C#N)c(Cl)c1 | 0 | -2 | 1 | 58 | 65 | -3
Cc1ncc(CN2CCCC(C(=O)c3cccc(Cl)c3)C2)s1 (stereo not drawn) | 85* | -5 | 1 | / | / | -9
Clc1cnc(Oc2ccc(Oc3ncc(Cl)cc3Cl)cc2)c(Cl)c1 | -9 | 2 | 1 | 98 | 99 | -12
O=c1c2ccccc2nc(-c2ccc(-c3ccccc3)cc2)n1-c1ccncc1 | 73* | -1 | 1 | 59 | 58 | -8
CCOP(=O)(OCC)C(NS(=O)(=O)c1ccccc1)C(Cl)(Cl)Cl (stereo not drawn) | -6 | -3 | 1 | / | / | -8
N/C(=N\[N+](=O)[O-])N/N=C/c1ccc(O)cc1 | -1 | 0 | 1 | 90 | 87 | -9
Cc1nc2cc(C(F)(F)F)ccc2n1C1CCN(Cc2nnnn2CCc2ccccc2)CC1 | 98* | -5 | 1 | 39 | 43 | -5
COc1cc2c(cc1O)C[C@H]1NCCc3cc4c(c-2c31)OCO4 | 99* | -3 | 1 | 6 | 8 | -3
O=c1[nH]c(=O)n(-c2ccccc2)c(O)c1N=Nc1ccc(Br)cc1 | 1 | 4 | 1 | / | / | 9
Cc1ccc(NP(=O)(Oc2ccccc2F)Oc2ccccc2F)cc1C | 7 | 0 | 1 | 57 | 62 | -8
COc1ccc(C(=O)C2CCCN(Cc3cnc(C)s3)C2)c(OC)c1 (stereo not drawn) | 87* | -7 | 1.1 | / | / | -9
CN1CCN(c2nc(N(C)C)oc(=O)c2C#N)CC1 | -7 | 1 | 1 | 96 | 99 | -6
Cc1c(NC(NC(=O)CF)C(Cl)(Cl)Cl)c(=O)n(-c2ccccc2)n1C (stereo not drawn) | -4 | 0 | 1 | / | / | -8
Nc1nonc1C(=O)N/N=C/c1ccc([N+](=O)[O-])o1 | 83* | 8 | 0.9 | / | / | 7
O=C(c1cc(C(=O)NCc2ccccc2)c(=O)n(Cc2ccccc2)c1)c1cc(Br)ccc1O | 99* | 0 | 1 | 49 | 54 | -3
Cc1ccc(C(=O)Nc2ccc(Cl)cc2C(=O)c2ccccc2)cc1 | 99* | / | / | / | / | /
CSc1ccccc1C(=O)C1CCCN(Cc2ccn[nH]2)C1 (stereo not drawn) | -3 | -2 | 1 | / | / | -6
COc1cc(/C=C/[N+](=O)[O-])ccc1O | 97* | 38 | 0.6 | 3.3* | 4.0* | 53*
CN[C@@H]1C[C@@H](c2ccc(Cl)c(Cl)c2)c2ccccc21 | / | -2 | 1 | / | / | -2
CN1CCN(C(=O)COc2ccc(N(C)S(=O)(=O)c3ccc(F)cc3)cc2)CC1 | 8 | -8 | 1.1 | / | / | -14
